Laboratory results published in ChEMBL document CHEMBL6182837, “Discovery and biological evaluation of nitrofuranyl-pyrazolopyrimidine hybrid conjugates as potent antimicrobial agents targeting Staphylococcus aureus and methicillin-resistant S. aureus” (RSC Med Chem, 2025).
In brackets after ≈: the same amount, converted by molar mass. Activity calls are given as the source filed them. No cut-off for these calls is given here.

Assays:
Staphylococcus aureus [1] = experiment: Bactericidal activity against methicillin-resistant Staphylococcus aureus ATCC 15187 assessed as reduction in bacterial count at 2 times MIC measured after 8 to 10 hrs by time-kill assay; assay type: functional, organism-based; conditions: time 8-10 hrs
Staphylococcus aureus [2] = experiment: Antibacterial activity against Staphylococcus aureus SA-K2191 overexpressing MsrA by Alamar blue staining based analysis; assay type: functional
[3] = Terminal half life in male Balb/c mouse at 30 mg/kg, po by LC-MS/MS analysis; assay type: ADME, organism-based; conditions: in vivo, read-out: beta t1/2 (converted)
Method in brief: (§1)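 Balb/c mice dosed 1 mg kg−1 intravenously or 30 mg kg−1 orally (2.5 mg kg−1 oral also given); plasma PK parameters derived.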

[4] = Solubility of compound in water; assay type: physicochemical
[5] = Volume of distribution in male Balb/c mouse at 1 mg/kg, iv by LC-MS/MS analysis; assay type: ADME, organism-based; conditions: in vivo; method in brief: as §1
Staphylococcus aureus [6] = experiment: Additive antibacterial activity against methicillin-resistant Staphylococcus aureus ATCC 15187 assessed as fractional inhibitory concentration index at 0.075 ug/ml incubated up to 24 hrs in presence of vancomycin by checkerboard analysis; assay type: functional; conditions: dose 0.075 µg/ml
Method in brief: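 Checkerboard microdilution in cation-adjusted MHB, done per CLSI. The compound and partner antibiotic were dissolved in DMSO. The antibiotic was serially diluted across the plate and the compound was twofold serially diluted into the wells to make the combinations. Each well received 0.1 ml of inoculum, a 0.5 McFarland suspension (1.5 × 10^8 CFU ml−1) diluted 1:100 in MHB. Plates were incubated 24 h at 37 °C, then read with Alamar blue (0.04%). FIC index was calculated.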

[7] = Hemolytic activity in rabbit erythrocytes up to 200 ug/ml incubated for 4 hrs by absorbance based assay; assay type: toxicity, cell-based, Oryctolagus cuniculus; conditions: erythrocyte, dose < 200 µg/ml
Staphylococcus aureus [8] = experiment: Antibacterial activity against Staphylococcus aureus ATCC 29213 infected in mouse RAW264.7 cells assessed as bacterial eradication by colony counting method; assay type: functional, organism-based
Method in brief: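 RAW 264.7 macrophages infected with S. aureus, then treated with compound at multiples of MIC non-toxic to the cells; intracellular bacterial load enumerated as CFU ml−1; vancomycin comparator; one-way ANOVA versus infection control.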

[9] = Tmax in male Balb/c mouse at 30 mg/kg, po by LC-MS/MS analysis; assay type: ADME, organism-based; conditions: in vivo; method in brief: as §1
[10] = Drug metabolism in mouse liver microsomes; assay type: ADME, Microsome; conditions: read-out: Drug metabolism
Escherichia coli = experiment: Antibacterial activity against Escherichia coli ATCC 25922 incubated for 24 hrs by Alamar blue staining based microdilution method; assay type: functional
[11] = Volume of distribution in male Balb/c mouse at 30 mg/kg, po by LC-MS/MS analysis; assay type: ADME, organism-based; conditions: in vivo; method in brief: as §1
Staphylococcus aureus [12] = experiment: Antibacterial activity against Ciprofloxacin-sensitive Staphylococcus aureus […] by Alamar blue staining based analysis; assay type: functional
Staphylococcus aureus [13] = experiment: Antibacterial activity against methicillin-resistant Staphylococcus aureus ATCC 15187 infected in male Balb/c/c mouse assessed as reduction in bacterial load in kidney at 50 to 100 mg/kg measured after 24 hrs by colony counting method; assay type: functional, organism-based; conditions: dose 50-100 mg/kg
Method in brief: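 Mouse peritonitis model: 0.1 ml MRSA suspension (10^8 CFU ml−1) given intraperitoneally; treatment intraperitoneal at 50 or 100 mg kg−1 at 2 and 5 h post-infection, with saline and vancomycin (50 mg kg−1) controls; killed at 24 h; kidney and lung homogenates plated on Mueller–Hinton agar with 20 μg ml−1 ciprofloxacin, 24 h; CFU ml−1; unpaired t-test.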

[14] = Clearance in male Balb/c mouse at 1 mg/kg, iv by LC-MS/MS analysis; assay type: ADME, organism-based; conditions: in vivo; method in brief: as §1
RAW264.7 = experiment: Cytotoxicity against mouse RAW264.7 cells up to 200 ug/ml incubated for 48 to 72 hrs by absorbance based assay; assay type: toxicity, cell-based; conditions: time 48-72 hrs, dose < 200 µg/ml
Method in brief: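 MTT read-out: macrophage cells plated at 1 × 10^4 cells per well in DMEM with 10% FBS, 37 °C, 5% CO2; treatment 48 h and 72 h; 2.5 mg ml−1 MTT 3 h, formazan dissolved in DMSO, OD 570 nm; doxorubicin 10 μM control.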

[15] = Clearance in male Balb/c mouse at 30 mg/kg, po by LC-MS/MS analysis; assay type: ADME, organism-based; conditions: in vivo; method in brief: as §1
Staphylococcus aureus [16] = experiment: Antibacterial activity against Staphylococcus aureus SA-1199B overexpressing NorA by Alamar blue staining based analysis; assay type: functional
Staphylococcus aureus [17] = experiment: Bacteriostatic activity against Staphylococcus aureus ATCC 29213 assessed as reduction in bacterial count incubated for 2 to 24 hrs by time-kill assay; assay type: functional, organism-based; conditions: time 2-24 hrs
[18] = Cytotoxicity in human HepG2 cells incubated for 24 hrs by MTT assay; assay type: toxicity, cell-based
Method in brief: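 HepG2 cells, 1 × 10^4 per well in DMEM/10% FBS, 24 h attachment; compounds 200 to 0.19 μg ml−1 for 24 h at 37 °C, 5% CO2; MTT 2.5 mg ml−1 for 3 h, formazan in DMSO, OD 570 nm; doxorubicin 10 μM control.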

Staphylococcus aureus [19] = experiment: Disruption of pre-formed biofilms of Staphylococcus aureus ATCC 29213 at 4 to 6 times MIC incubated for 24 hrs by absorbance based method relative to control; assay type: functional
[20] = Protein binding in plasma (unknown origin); assay type: ADME, cell-free
[21] = AUC (0 to infinity) in male Balb/c mouse at 30 mg/kg, po by LC-MS/MS analysis; assay type: ADME, organism-based; conditions: in vivo; method in brief: as §1
Staphylococcus aureus [22] = experiment: Bactericidal activity against Staphylococcus aureus ATCC 29213 assessed as reduction in bacterial count at 2 to 4 times MIC incubated for 2 hrs by time-kill assay
Staphylococcus aureus [23] = experiment: Bactericidal activity against methicillin-resistant Staphylococcus aureus ATCC 15187 assessed as reduction in bacterial count at 1 to 4 times MIC by time-kill assay; assay type: functional, organism-based; conditions: time 2-24 hrs
Staphylococcus aureus [24] = experiment: Disruption of cell membrane integrity in methicillin-resistant Staphylococcus aureus ATCC 15187 assessed as red fluorescence at 1 to 2 times MIC incubated for 2.5 hrs by DAPI/PI staining based fluorescence microscopy; assay type: functional, organism-based
Method in brief: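 Bacteria treated at 1× and 2× MIC, with vancomycin 2× MIC as control and an untreated blank; stained with DAPI (all cells) and propidium iodide (membrane-damaged cells); imaged by fluorescence microscopy, red PI signal taken as membrane damage.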

Staphylococcus aureus [25] = experiment: Induction of morphological disruption in methicillin-resistant Staphylococcus aureus ATCC 15187 incubated for 2 to 6 hrs by SEM analysis; assay type: functional, organism-based; conditions: time 2-6 hrs
Method in brief: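 Bacteria incubated for 2 h and 6 h at 1×, 2× and 4× MIC, with vancomycin and daptomycin at 1× and 2× MIC and untreated cells; cell morphology imaged by scanning electron microscopy.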

Staphylococcus aureus [26] = experiment: Synergistic bactericidal activity against Staphylococcus aureus ATCC 29213 assessed as reduction in bacterial count at 0.02 ug/ml incubated up to 8 hrs in presence of vancomycin by time-kill assay; assay type: functional; conditions: dose 0.02 µg/ml
Method in brief: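 Time-kill with compound combined with vancomycin at synergistic concentrations (from checkerboard FIC) against S. aureus; CFU followed up to 8 h and at 24 h.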

Staphylococcus aureus [27] = experiment: Antibacterial activity against Staphylococcus aureus SA-K2192 overexpressing TetK by Alamar blue staining based analysis; assay type: functional

## CCCc1nn(C)c2c(Nc3ccc(O)cc3)nc(-c3ccc([N+](=O)[O-])o3)nc12
Staphylococcus aureus [1]
  Activity: Not active; Initial Killing Was Observed, But Exhibited Some Re-Growth After 8 To 10 Hrs
Staphylococcus aureus [2]
  MIC: 0.15 µg/mL (≈ 0.38 µM)
[3]
  half-life: 21 min
[4]
  solubility: 1 µg/mL (≈ 2.54 µM)
[5]
  Vd: 1.69 L/kg
Staphylococcus aureus [6]
  fractional inhibitory concentration index (FICI): 1
[7]
  Activity: Non-toxic
Staphylococcus aureus [8]
  Activity: Dose-dependent-effect
[9]
  Tmax: 30 min
[10]
  metabolised: 71%
Escherichia coli
  MIC: inactive
[11]
  Vd: 4.75 L/kg
Staphylococcus aureus [12]
  MIC: 0.3 µg/mL (≈ 0.761 µM)
Staphylococcus aureus [13]
  Activity: Active; Significantly Greater Effect Was Observed At 50 Mg/Kg Compared To Vancomycin
[14]
  clearance: 176 mL/min/kg
RAW264.7
  Activity: Non-toxic
[15]
  CL/F: 159 mL/min/kg
Staphylococcus aureus [16]
  MIC: 0.6 µg/mL (≈ 1.52 µM)
Staphylococcus aureus [17]
  Activity: Dose-dependent-effect
[18]
  IC50 at 24 h: > 50 µg/mL
Staphylococcus aureus [19]
  Activity: 30%
[20]
  PPB: 99.1%
[21]
  AUC(0-inf): 3150 ng·h/mL
Staphylococcus aureus [22]
  Activity: Active
Staphylococcus aureus [23]
  Activity: Time-dependent-effect
Staphylococcus aureus [24]
  Activity: Active
Staphylococcus aureus [25]
  Activity: Active
Staphylococcus aureus [26]
  Activity: >10 log10CFU
Staphylococcus aureus [27]
  MIC: 0.3 µg/mL (≈ 0.761 µM)
